# Experimental data pooled from the literature.
# Protocols differ between the studies behind these lines.
# Target: Prostaglandin G/H synthase 2 (PTGS2, Homo sapiens, UniProt P35354)
# Read-out: enzyme activity
# Action: inhibitor
# Sequence (P35354 18-604, as in one of the studies): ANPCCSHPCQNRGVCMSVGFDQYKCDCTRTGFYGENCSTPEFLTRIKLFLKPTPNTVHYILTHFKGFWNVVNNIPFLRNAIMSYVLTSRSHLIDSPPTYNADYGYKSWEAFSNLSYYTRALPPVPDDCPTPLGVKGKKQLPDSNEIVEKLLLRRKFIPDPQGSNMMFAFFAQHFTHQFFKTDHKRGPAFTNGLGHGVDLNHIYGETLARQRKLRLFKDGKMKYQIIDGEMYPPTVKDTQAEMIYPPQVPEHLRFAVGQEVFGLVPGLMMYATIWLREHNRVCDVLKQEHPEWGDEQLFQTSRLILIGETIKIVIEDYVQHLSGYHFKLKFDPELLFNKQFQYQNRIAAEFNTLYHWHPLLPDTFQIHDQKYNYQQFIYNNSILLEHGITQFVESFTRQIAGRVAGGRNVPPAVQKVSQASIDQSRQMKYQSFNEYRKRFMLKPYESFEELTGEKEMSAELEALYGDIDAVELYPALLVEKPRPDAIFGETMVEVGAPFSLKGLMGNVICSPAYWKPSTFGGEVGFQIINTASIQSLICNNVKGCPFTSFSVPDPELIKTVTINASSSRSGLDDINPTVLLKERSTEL
Structure (SMILES),assay,setting,quantity,result
NS(=O)(=O)c1ccc(-c2ncccc2-c2nc3ccccc3s2)cc1,absorbance,10 µM,inhibition,88.5%
O=C(Nc1cccnn1)N1CCN([C@@H]2CCOc3cc(C(F)(F)F)ccc32)CC1,,20 µM,inhibition,-2%
COCc1c(-c2cc3cc(C)cc(OC)c3s2)c2c(N)ncnn2c1CN1CCNC(=O)C1,,10 µM,inhibition,6%
Cc1ccc(-c2nc3ccccc3s2)c(-c2ccc(S(C)(=O)=O)cc2)c1,absorbance,10 µM,inhibition,72%
c1ccc(C(NCCNC(c2ccccc2)c2ccccc2)c2ccccc2)cc1,,10 µM,inhibition,0%
COc1ccc(-c2ccc(N)cc2-c2nc3ccccc3s2)cc1,absorbance,10 µM,inhibition,10.3%
Clc1ccc2c(C3CCN(CCc4c[nH]c5ccccc45)CC3)c[nH]c2c1,,10 µM,inhibition,79%
C[C@H](C(=O)N[C@H]1COc2ccccc2[C@@H]1S(C)(=O)=O)c1ccc(F)cc1,,10 µM,inhibition,-27%
Nc1ncc(-c2nc(N3CCOCC3)nc(N3CCOCC3)n2)c(C(F)F)n1,,10 µM,remaining activity,99%
Cc1ncc(C)n2nc(/C=C/c3nc(N4CCCC4)cc(N4CCOCC4)n3)nc12,,10 µM,inhibition,0%
